Measurements published in ChEMBL document CHEMBL5678799 (Biochem J, 2009).
The source made the active and inactive calls. The calls are words filed in the database; no cut-off is given here.

Legend:
[1] = target: Tyrosine-protein kinase CSK (Homo sapiens) (UniProt P41240); assay: Inhibition of recombinant human N-terminal GST-tagged CSK (1 to 450 residues) expressed in Escherichia coli assessed as remaining activity at 10 uM Cdc2 peptide as substrate incubated for 30 mins in presence of [gamma-33P]ATP by filter binding method relative to control
Method in brief: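 Incubations ran robotically for 30 min at room temperature (21 °C) under linear conditions. Results are percent activity remaining versus controls without compound, as the mean of triplicates ± S.D.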

[2] = target: 3-phosphoinositide-dependent protein kinase 1 (Homo sapiens) (UniProt O15530); assay: Inhibition of recombinant human His6-tagged PDK1 (52 to 556 residues) expressed in baculovirus infected Sf21 cells assessed as remaining activity at 10 uM using PDKtide as substrate incubated for 30 mins in presence of [gamma-33P]ATP by filter binding method relative to control
Sequence of 3-phosphoinositide-dependent protein kinase 1 (Homo sapiens) (O15530 whole entry, the tested form may be a part): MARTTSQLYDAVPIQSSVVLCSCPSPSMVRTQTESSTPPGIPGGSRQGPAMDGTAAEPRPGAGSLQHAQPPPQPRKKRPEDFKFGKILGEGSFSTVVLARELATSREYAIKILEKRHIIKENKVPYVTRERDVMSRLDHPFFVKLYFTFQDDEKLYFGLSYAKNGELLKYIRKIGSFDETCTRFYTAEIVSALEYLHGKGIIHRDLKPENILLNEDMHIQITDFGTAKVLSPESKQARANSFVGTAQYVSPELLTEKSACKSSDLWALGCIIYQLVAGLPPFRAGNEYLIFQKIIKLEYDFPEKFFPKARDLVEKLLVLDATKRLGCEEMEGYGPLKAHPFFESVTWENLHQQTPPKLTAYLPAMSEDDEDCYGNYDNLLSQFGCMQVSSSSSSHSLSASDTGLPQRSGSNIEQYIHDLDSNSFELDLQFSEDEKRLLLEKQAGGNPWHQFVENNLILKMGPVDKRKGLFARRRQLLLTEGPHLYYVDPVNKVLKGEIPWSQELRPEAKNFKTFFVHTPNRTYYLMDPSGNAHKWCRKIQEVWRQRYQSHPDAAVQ
Method in brief: (§1)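 Robotic radiometric panel assay, 30 min at room temperature (21 °C), with 10 mM magnesium acetate. […] Compound at 1 or 10 µM. Residual activity expressed relative to compound-free control; triplicate average ± S.D.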

[3] = target: Mitogen-activated protein kinase 8 (Homo sapiens) (UniProt P45983); assay: Inhibition of recombinant human His6-tagged JNK1alpha1 (1 to 384 residues) expressed in baculovirus infected Sf21 cells assessed as remaining activity at 10 uM using ATF2 as substrate incubated for 30 mins in presence of [gamma-33P]ATP by filter binding method relative to control; method in brief: as §1
Sequence of Mitogen-activated protein kinase 8 (Homo sapiens) (P45983 whole entry, the tested form may be a part): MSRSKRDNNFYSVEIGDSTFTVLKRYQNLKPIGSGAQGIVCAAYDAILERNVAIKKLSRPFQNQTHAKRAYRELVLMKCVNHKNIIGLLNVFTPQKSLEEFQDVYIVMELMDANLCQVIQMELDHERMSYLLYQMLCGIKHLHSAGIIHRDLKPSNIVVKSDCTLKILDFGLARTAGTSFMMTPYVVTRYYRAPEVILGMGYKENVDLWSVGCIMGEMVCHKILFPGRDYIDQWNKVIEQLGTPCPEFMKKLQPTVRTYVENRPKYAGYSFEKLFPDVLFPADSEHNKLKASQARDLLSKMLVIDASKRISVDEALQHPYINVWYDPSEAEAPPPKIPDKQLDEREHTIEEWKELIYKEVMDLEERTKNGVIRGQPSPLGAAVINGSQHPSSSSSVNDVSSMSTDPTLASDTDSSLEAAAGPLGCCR

mTORC2 (Homo sapiens) [4] = target: T1, mTORC2 (Homo sapiens) (UniProt P42345+Q6R327+Q9BVC4+Q9BPZ7); conditions: HEK293, dose 30-1000 nM, time 30.0 min
[5] = target: Insulin receptor (Homo sapiens) (UniProt P06213); assay: Inhibition of recombinant human N-terminal His6-tagged IR (1001 to 1382 residues) expressed in baculovirus infected Sf21 cells assessed as remaining activity at 10 uM using KKSRGDYMTMQIG as substrate incubated for 30 mins in presence of [gamma-33P]ATP by filter binding method relative to control
Sequence of Insulin receptor (Homo sapiens) (P06213 28-758 limits assumed): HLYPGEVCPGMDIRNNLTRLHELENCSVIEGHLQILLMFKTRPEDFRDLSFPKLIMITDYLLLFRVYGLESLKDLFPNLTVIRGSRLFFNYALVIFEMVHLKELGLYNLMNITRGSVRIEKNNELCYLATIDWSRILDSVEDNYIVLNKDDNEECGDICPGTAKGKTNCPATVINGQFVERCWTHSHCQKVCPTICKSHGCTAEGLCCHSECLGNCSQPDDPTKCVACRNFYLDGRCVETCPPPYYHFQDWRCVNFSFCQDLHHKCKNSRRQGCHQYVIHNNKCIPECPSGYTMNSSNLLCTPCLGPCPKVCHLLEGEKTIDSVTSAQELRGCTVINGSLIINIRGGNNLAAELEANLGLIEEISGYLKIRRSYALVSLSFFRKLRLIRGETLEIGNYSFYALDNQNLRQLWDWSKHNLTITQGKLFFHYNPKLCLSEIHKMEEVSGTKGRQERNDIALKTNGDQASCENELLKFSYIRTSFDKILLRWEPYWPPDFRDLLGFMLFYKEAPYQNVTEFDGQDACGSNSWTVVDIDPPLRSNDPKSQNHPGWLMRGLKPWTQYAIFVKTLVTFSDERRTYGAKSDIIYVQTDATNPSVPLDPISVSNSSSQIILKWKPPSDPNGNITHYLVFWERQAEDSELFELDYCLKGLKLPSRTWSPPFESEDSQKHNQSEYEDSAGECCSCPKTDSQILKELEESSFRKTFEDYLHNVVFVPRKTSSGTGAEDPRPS
Sequence of Insulin receptor (Homo sapiens) (P06213 763-1382 limits assumed): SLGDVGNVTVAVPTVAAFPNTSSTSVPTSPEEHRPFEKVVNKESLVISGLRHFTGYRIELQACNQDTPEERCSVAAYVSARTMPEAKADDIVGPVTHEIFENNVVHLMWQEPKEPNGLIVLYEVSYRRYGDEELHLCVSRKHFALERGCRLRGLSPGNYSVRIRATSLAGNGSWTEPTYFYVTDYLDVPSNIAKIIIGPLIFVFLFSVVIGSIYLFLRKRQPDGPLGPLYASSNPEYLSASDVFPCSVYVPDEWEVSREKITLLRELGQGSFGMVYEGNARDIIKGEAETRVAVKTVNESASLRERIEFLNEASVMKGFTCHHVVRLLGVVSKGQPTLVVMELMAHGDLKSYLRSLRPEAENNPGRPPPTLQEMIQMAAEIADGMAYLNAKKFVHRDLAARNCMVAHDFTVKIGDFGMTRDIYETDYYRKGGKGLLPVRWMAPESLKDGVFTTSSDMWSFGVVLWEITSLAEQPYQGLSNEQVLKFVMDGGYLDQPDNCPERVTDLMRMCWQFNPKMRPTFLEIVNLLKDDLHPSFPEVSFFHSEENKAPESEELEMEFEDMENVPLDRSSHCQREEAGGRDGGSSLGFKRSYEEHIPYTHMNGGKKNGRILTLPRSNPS

mTORC1 (Homo sapiens) [6] = target: T2, mTORC1 (Homo sapiens) (UniProt P42345+Q8N122+Q9BVC4); conditions: HEK293, dose 30-1000 nM, time 30.0 min
[7] = target: Calcium/calmodulin-dependent protein kinase kinase 2 (Homo sapiens) (UniProt Q96RR4); assay: Inhibition of recombinant human N-terminal GST-tagged CAMKKbeta (1 to 541 residues) expressed in Escherichia coli assessed as remaining activity at 10 uM using DGEFLRTSCGSPNYAARRR as substrate incubated for 30 mins in presence of [gamma-33P]ATP by filter binding method relative to control; method in brief: as §1
Sequence of Calcium/calmodulin-dependent protein kinase kinase 2 (Homo sapiens) (Q96RR4 2-588 limits assumed): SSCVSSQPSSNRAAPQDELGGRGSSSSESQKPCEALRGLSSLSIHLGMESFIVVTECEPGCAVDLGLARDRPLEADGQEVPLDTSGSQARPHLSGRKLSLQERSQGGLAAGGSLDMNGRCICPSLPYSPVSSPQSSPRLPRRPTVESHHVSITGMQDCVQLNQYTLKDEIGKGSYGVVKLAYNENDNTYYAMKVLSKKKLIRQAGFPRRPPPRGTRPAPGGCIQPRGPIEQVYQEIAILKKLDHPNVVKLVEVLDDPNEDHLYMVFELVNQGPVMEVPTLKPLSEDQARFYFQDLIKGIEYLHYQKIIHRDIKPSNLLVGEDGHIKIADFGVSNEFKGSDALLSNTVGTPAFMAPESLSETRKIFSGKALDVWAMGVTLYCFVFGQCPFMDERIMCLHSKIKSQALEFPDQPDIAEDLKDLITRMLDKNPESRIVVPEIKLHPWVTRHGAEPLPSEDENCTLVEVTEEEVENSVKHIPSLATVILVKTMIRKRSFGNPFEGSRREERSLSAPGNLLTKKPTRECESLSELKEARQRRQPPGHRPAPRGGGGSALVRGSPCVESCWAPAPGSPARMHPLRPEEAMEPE

[8] = target: Tyrosine-protein kinase SYK (Homo sapiens) (UniProt P43405); assay: Inhibition of recombinant human N-terminal His6-tagged SYK (1 to 635 residues) expressed in baculovirus infected Sf21 cells assessed as remaining activity at 10 uM using Poly (Glu,Tyr) as substrate incubated for 30 mins in presence of [gamma-33P]ATP by filter binding assay relative to control
[9] = target: Mitogen-activated protein kinase 1 (Homo sapiens) (UniProt P28482); assay: Inhibition of recombinant human N-terminal GST-tagged ERK2 (2 to 360 residues) expressed in Escherichia coli assessed as remaining activity at 1 uM using MBP as substrate incubated for 30 mins in presence of [gamma-33P]ATP by filter binding method relative to control
Sequence of Mitogen-activated protein kinase 1 (Homo sapiens) (P28482 whole entry, the tested form may be a part): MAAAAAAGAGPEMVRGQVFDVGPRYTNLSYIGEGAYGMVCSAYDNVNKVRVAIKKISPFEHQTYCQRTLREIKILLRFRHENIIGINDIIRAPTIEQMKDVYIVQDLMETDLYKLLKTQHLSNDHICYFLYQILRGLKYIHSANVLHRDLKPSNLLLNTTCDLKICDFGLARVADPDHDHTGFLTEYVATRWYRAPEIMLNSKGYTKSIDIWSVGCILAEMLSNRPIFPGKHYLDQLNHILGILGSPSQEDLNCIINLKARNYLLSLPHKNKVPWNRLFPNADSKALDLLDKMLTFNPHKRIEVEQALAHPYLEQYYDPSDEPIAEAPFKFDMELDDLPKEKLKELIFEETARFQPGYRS
Method in brief: (§2)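 Incubation was 30 min at room temperature (21 °C) under conditions linear with time and enzyme amount. Activity is reported as percent of control lacking compound, triplicate mean ± S.D.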

mTORC1 (Homo sapiens) [10] = target: T2, mTORC1 (Homo sapiens); conditions: HEK293, dose 100-300 nM, time 30.0 min
[11] = target: Ribosomal protein S6 kinase alpha-3 (Homo sapiens) (UniProt P51812); assay: Inhibition of recombinant human N-terminal His6-tagged RSK2 (2 to 740 residues) expressed in baculovirus infected Sf21 cells assessed as remaining activity at 1 uM using KKLNRTLSVA as substrate incubated for 30 mins in presence of [gamma-33P]ATP by filter binding method relative to control
Method in brief: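 Assays ran 30 min at 21 °C, robotically and in the linear range. Remaining activity is given relative to incubations lacking compound, as the average of triplicate determinations ± S.D.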

[12] = target: SRSF protein kinase 1 (Homo sapiens) (UniProt Q96SB4); assay: Inhibition of recombinant human N-terminal GST-tagged SRPK1 (2 to 654 residues) expressed in Escherichia coli assessed as remaining activity at 10 uM using RSRSRSRSRSRSRSR as substrate incubated for 30 mins in presence of [gamma-33P]ATP by filter binding assay relative to control; method in brief: as §2
Sequence of SRSF protein kinase 1 (Homo sapiens) (Q96SB4 whole entry, the tested form may be a part): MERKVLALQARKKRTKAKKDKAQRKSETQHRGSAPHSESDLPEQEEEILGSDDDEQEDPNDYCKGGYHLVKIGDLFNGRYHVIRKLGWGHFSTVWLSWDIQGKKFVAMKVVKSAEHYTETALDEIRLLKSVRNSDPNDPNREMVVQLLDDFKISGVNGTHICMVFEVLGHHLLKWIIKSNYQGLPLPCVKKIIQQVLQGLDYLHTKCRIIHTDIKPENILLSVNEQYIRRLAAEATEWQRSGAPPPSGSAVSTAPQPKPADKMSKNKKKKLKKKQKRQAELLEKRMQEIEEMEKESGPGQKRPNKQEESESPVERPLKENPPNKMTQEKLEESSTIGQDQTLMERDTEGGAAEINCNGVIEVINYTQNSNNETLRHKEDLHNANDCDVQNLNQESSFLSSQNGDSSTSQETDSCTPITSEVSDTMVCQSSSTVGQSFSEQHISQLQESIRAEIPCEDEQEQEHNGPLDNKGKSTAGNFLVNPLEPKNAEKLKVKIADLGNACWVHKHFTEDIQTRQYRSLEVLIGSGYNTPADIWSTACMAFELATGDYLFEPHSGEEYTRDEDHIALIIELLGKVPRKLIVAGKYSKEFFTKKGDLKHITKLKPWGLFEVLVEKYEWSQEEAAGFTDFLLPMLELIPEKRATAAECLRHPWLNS

mTORC2 (Homo sapiens) [13] = target: T1, mTORC2 (Homo sapiens); conditions: HEK293, dose 30-1000 nM, time 30.0 min; remark: listed apart in the source
[14] = target: Mitogen-activated protein kinase 3 (Homo sapiens) (UniProt P27361); assay: Inhibition of recombinant human N-terminal GST-tagged ERK1 (2 to 379 residues) expressed in Escherichia coli assessed as remaining activity at 10 uM using MBP as substrate incubated for 30 mins in presence of [gamma-33P]ATP by filter binding method relative to control
Sequence of Mitogen-activated protein kinase 3 (Homo sapiens) (P27361 whole entry, the tested form may be a part): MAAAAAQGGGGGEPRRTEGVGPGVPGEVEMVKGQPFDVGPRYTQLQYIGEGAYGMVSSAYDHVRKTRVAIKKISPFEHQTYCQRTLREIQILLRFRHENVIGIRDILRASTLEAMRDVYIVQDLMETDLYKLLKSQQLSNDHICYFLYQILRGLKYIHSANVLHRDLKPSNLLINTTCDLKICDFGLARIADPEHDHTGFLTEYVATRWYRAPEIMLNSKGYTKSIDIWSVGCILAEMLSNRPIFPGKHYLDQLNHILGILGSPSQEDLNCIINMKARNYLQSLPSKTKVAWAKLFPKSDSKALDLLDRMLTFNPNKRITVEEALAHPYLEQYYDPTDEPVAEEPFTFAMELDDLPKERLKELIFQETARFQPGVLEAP
Method in brief: (§3)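 Kinase panel run robotically at 21 °C for 30 min, linear in time and enzyme. […] Compound tested at 1 or 10 µM. Activity given as percentage of incubations without compound, mean of triplicates ± S.D.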

[15] = target: Casein kinase II subunit alpha (Homo sapiens) (UniProt P68400); assay: Inhibition of recombinant human N-terminal His6-tagged CK2alpha1 (2 to 391 residues) expressed in Escherichia coli assessed as remaining activity at 10 uM using RRRDDDSDDD as substrate incubated for 30 mins in presence of [gamma-33P]ATP by filter binding method relative to control
Sequence of Casein kinase II subunit alpha (Homo sapiens) (P68400 whole entry, looked up, the tested form may be a part): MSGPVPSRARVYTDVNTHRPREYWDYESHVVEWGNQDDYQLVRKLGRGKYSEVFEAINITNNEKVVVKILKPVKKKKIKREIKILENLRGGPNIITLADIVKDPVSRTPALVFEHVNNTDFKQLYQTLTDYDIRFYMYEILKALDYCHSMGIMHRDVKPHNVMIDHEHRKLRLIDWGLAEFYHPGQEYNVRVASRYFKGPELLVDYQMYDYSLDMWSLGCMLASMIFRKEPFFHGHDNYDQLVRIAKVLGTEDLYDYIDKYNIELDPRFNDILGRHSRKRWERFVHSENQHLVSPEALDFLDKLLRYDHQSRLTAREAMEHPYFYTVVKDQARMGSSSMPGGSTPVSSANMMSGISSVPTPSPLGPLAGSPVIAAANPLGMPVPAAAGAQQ
Method in brief: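 Radiometric panel assay run robotically at 21 °C for 30 min, linear in time and enzyme. […] Activity is expressed as percentage of the compound-omitted control, averaged from triplicates ± S.D.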

[16] = target: Mitogen-activated protein kinase 8 (Homo sapiens) (UniProt P45983); assay: Inhibition of recombinant human His6-tagged JNK1alpha1 (1 to 384 residues) expressed in baculovirus infected Sf21 cells assessed as remaining activity at 1 uM using ATF2 as substrate incubated for 30 mins in presence of [gamma-33P]ATP by filter binding method relative to control; method in brief: as §1
[17] = target: Dual specificity mitogen-activated protein kinase kinase 1 (Homo sapiens) (UniProt Q02750); assay: Inhibition of recombinant human MKK1 (2 to 393 residues) expressed in Escherichia coli at 10 uM using MBP as substrate incubated for 30 mins in presence of [gamma-33P]ATP by filter binding method relative to control; method in brief: as §3

COc1ccc(-c2ccc3c(N4CCOCC4)nc(N4C[C@@H](C)O[C@@H](C)C4)nc3n2)cc1CO [Ku-0063794]
Activity [1]: 99% | Activity [2]: 91% | Activity [3]: 93% | inhibition (mTORC2 (Homo sapiens) [4]): Active | Activity [5]: 67% | inhibition (mTORC1 (Homo sapiens) [6]): Dose-Dependent Effect | Activity [7]: 94% | Activity [8]: 83% | Activity [9]: 102% | inhibition (mTORC1 (Homo sapiens) [10]): 100% | Activity [11]: 103% | Activity [12]: 94% | inhibition (mTORC2 (Homo sapiens) [13]): Dose-Dependent Effect | Activity [14]: 87% | Activity [15]: 85% | Activity [16]: 80% | inhibition [17]: 55%
